Measured values reported in publication PMC3640342 (Pharmaceutical research, 2013).
In brackets after ≈: the same amount, converted by molar mass. Several values for one entry are separate records, joined by “and”; a condition that tells them apart may be missing. Equal entries are not always repeated. Where two headings read alike, the source gives them in different places.

How the values were obtained:
[1] = tested on: PrP^Sc levels in ScN2a-cl3 cells; experiment: cells; assay type: cell-based, mouse
[2] = Hepatic microsomal stability, mouse; assay type: in vitro ADME; details: mouse, mouse liver microsomes, pH 7.4
Summary of the method: (§1)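 Liver microsomes from mouse, rat or human (~0.5 mg/mL final) were incubated at 37°C with test compound at 1 μM final (0.6% ACN, 0.01% DMSO) in PBS pH 7.4 ± 0.05% PS80, with 1 mM NADPH or PBS.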

mouse liver microsomes = experiment: Hepatic microsomal stability, mouse; assay type: in vitro ADME; details: 1 μM; for t1/2: NADPH
Summary of the method: as §1

[3] = Hepatic microsomal stability, rat; assay type: in vitro ADME; details: rat, rat liver microsomes, pH 7.4
Summary of the method: as §1

rat liver microsomes = experiment: Hepatic microsomal stability, rat; assay type: in vitro ADME; details: 1 μM; for t1/2: NADPH
Summary of the method: as §1

[4] = Hepatic microsomal stability, human; assay type: in vitro ADME; details: human, human liver microsomes, pH 7.4
Summary of the method: as §1

human liver microsomes = experiment: Hepatic microsomal stability, human; assay type: in vitro ADME; details: 1 μM; for t1/2: NADPH
Summary of the method: as §1

[5] = Single-dose IV PK at 1 mg/kg; assay type: in vivo, FVB mice; details: female, FVB, mouse, plasma, iv, 1 mg/kg
Summary of the method: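 Female FVB mice (~25 g) received 1 mg/kg by tail-vein injection in 10% DMSO in PEG400/water (1:1), 10% DMSO, or 10% ethanol in PEG400/water (1:1). Two mice per time point were killed by CO2 at 5 min and 0.25, 0.5, 1, 2, 4 and 6 h, and heparinized plasma was collected. After protein precipitation, samples were assayed by LC/MS/MS, and parameters came from noncompartmental sparse-sampling analysis.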

[6] = Single-dose oral gavage PK at 10 mg/kg; assay type: in vivo, FVB mice
Summary of the method: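 Female FVB mice (~25 g) were dosed at 10 mg/kg by oral gavage in 20% propylene glycol, 5% ethanol, 5% labrosol and 70% PEG400. Two mice per time point were killed by CO2 at 0.25, 0.5, 1, 2, 4, 6 and 24 h. Heparinized plasma and brain (diluted five-fold in water, homogenized) were assayed by LC/MS/MS.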

[7] = 3-day multidose PK in liquid diet; assay type: in vivo, FVB mice; details: for Brain and plasma concentrations (C3-day) / Brain concentration (C3-day): 3 days in liquid diet
FVB mice = experiment: Drug tolerance / lethal toxicity on repeated dosing in liquid diet; assay type: in vivo
mouse plasma = details: 1 μM
[8] = mouse brain homogenate, 1 μM, corrected for dilution
[9] = cell-culture media with 10% FBS, 1 μM
[10] = Solubility at pH 2, pH 7.4 and in FaSSIF; assay type: physicochemical; details: for Solubility pH 7.4: pH 7.4 (phosphate) buffer
Media solubility = assay type: physicochemical; details: media used in the cell-based assays, 10% FBS
MDCK-MDR1 cells = experiment: Bidirectional MDCK-MDR1 cell permeability; assay type: in vitro ADME, canine; details: for Papp (A−B) / Papp (B−A): 10 μM, pH 7.4; for Efflux ratio: MDCK-MDR1 cells
[11] = Single-dose oral PK at 40 mg/kg; assay type: in vivo, FVB mice; details: single 40 mg/kg oral dose, ranking among 27 2-AMTs and Compd B
[12] = female, FVB, mouse, brain, po, 10 mg/kg
[13] = female, FVB, mouse, plasma, po, 10 mg/kg

C(=N\Nc1ccc(-c2cnco2)cc1)/c1ccncc1 [Compd B, (E)-5-(4-(2-(pyridin-4-ylmethylene)hydrazinyl)phenyl)oxazole, reference compound]
EC50 ([1]; Mus musculus, 120 h): 0.25 µM | half-life at 1 μM [2]: 30 min | remaining at 1 h, 1 μM [2]: 29% | t1/2 (mouse liver microsomes): rapidly metabolized | half-life at 1 μM [3]: > 60 min | remaining at 1 h, 1 μM [3]: 77% | t1/2 (rat liver microsomes): relatively stable | half-life at 1 μM [4]: > 60 min | remaining at 1 h, 1 μM [4]: 68% | t1/2 (human liver microsomes): relatively stable | Vd [5]: 1.53 L/kg | clearance [5]: 76 mL/min/kg | %F (absolute oral bioavailability) ([6]; PO 10 mg/kg vs IV 1 mg/kg, plasma): 24.8% | Brain/Plasma AUClast Ratio ([6]; PO 10 mg/kg, 10 mg/kg): 0.51 | AUC(0-t) [6, 12]: 1.06 ± 0.1 µM·h | Cmax [6, 12]: 460 ± 160 nM | tmax [6, 12]: 120 min | AUC(0-t) [6, 13]: 2.06 ± 0.06 µM·h | Cmax [6, 13]: 830 ± 380 nM | half-life [6, 13]: 60.6 min | tmax [6, 13]: 30 min | AUC/EC50 ratios in brain and plasma, total concentration ([7]; 100 mg/kg/day for 3 days, AUC = C3-day × τ): greater than 100 | Brain and plasma concentrations (C3-day) ([7]; 25 and 50 mg/kg/day): below the level of quantification | Deaths (FVB mice; 150 mg/kg/day for 8 days in liquid diet): two of four mice | Lethal toxicity (FVB mice; 25, 50, and 100 mg/kg/day in liquid diet): none showed lethal toxicity | Unbound (%) (mouse plasma): 9% and 9.06±2.31% | Unbound (%) (human plasma; human plasma, 1 μM): 2.1% and 2.10±1.11% | Unbound (%) [8]: 11% and 11.4±2.89% | Unbound (%) [9]: 37% and 36.5±3.30%

Cc1cccc(Nc2nc(-c3cc4ccccc4o3)cs2)n1 [IND22]
EC50 [1]: 1.46 µM | Solubility pH 7.4 ([10]; room temperature overnight): <1 μM | Solubility Media (Media solubility): 20 µM (≈ 6.15 µg/mL) | Papp (A−B) (MDCK-MDR1 cells): 9.5 ×10⁻⁶ cm/s | Papp (B−A) (MDCK-MDR1 cells): 8.4 ×10⁻⁶ cm/s | Efflux ratio (MDCK-MDR1 cells): 0.9 | % remaining after a 60-min incubation (mouse liver microsomes): 40% | t1/2 (mouse liver microsomes): 49 min | % remaining after a 60-min incubation (rat liver microsomes): 64% | t1/2 (rat liver microsomes): > 60 min | % remaining after a 60-min incubation (human liver microsomes): 99% | t1/2 (human liver microsomes): > 60 min

Cc1ccc(Nc2nc(-c3ccc(OC(F)(F)F)cc3)cs2)nc1 [IND26]
EC50 [1]: > 10 µM

Cc1ccc(Nc2nc(-c3ccncc3)cs2)nc1 [IND29]
EC50 [1]: 1.57 µM

Cc1ccc(Nc2nc(-c3cc(-c4ccccc4)no3)cs2)nc1 [IND33]
EC50 [1]: 0.94 µM | Solubility pH 7.4 ([10]; room temperature overnight): <1 μM | Solubility Media (Media solubility): 225 µM (≈ 75.2 µg/mL) | Papp (A−B) (MDCK-MDR1 cells): 6.8 ×10⁻⁶ cm/s | Papp (B−A) (MDCK-MDR1 cells): 8.3 ×10⁻⁶ cm/s | Efflux ratio (MDCK-MDR1 cells): 1.2 | % remaining after a 60-min incubation (mouse liver microsomes): 111% | % remaining after a 60-min incubation (rat liver microsomes): 73% | % remaining after a 60-min incubation (human liver microsomes): 42% | Brain concentration (C3-day) ([7]; 130 mg/kg dose): ~ 30 μM

Cc1ccc(Nc2nc(-c3c(-c4ccccc4)noc3C)cs2)nc1 [IND36]
EC50 [1]: > 32 µM

Cc1ccc(Nc2nc(-c3cccc(C#N)c3)cs2)nc1 [IND38]
EC50 [1]: 2.29 µM

COc1ccc(-c2csc(Nc3cc(C)ccn3)n2)cc1OC [IND42]
EC50 [1]: 1 µM

COc1ccc(-c2csc(Nc3ccc(C(F)(F)F)cn3)n2)cc1OC [IND43]
EC50 [1]: 2.53 µM

COc1ccc(Nc2nc(-c3ccc(OC)c(OC)c3)cs2)nc1 [IND44]
Solubility pH 7.4 ([10]; room temperature overnight): <1 μM | % remaining after a 60-min incubation (mouse liver microsomes): 24% | t1/2 (mouse liver microsomes): 29 min | % remaining after a 60-min incubation (rat liver microsomes): 39% | t1/2 (rat liver microsomes): 45 min | % remaining after a 60-min incubation (human liver microsomes): 48% | t1/2 (human liver microsomes): 58 min

COc1ccc(-c2csc(Nc3cc4ccccc4cn3)n2)cc1OC [IND46]
Solubility pH 7.4 ([10]; room temperature overnight): <1 μM | Solubility Media (Media solubility): 174 µM (≈ 63.2 µg/mL) | % remaining after a 60-min incubation (mouse liver microsomes): 58% | % remaining after a 60-min incubation (rat liver microsomes): 61% | % remaining after a 60-min incubation (human liver microsomes): 83%

COc1ccc(-c2csc(Nc3ccc4ccccc4n3)n2)cc1OC [IND47]
EC50 [1]: 0.43 µM | Solubility pH 7.4 ([10]; room temperature overnight): <1 μM | Solubility Media (Media solubility): 52 µM (≈ 18.9 µg/mL) | Papp (A−B) (MDCK-MDR1 cells): 9.2 ×10⁻⁶ cm/s | Papp (B−A) (MDCK-MDR1 cells): 8.9 ×10⁻⁶ cm/s | Efflux ratio (MDCK-MDR1 cells): 1 | % remaining after a 60-min incubation (mouse liver microsomes): 56% | % remaining after a 60-min incubation (rat liver microsomes): 50% | % remaining after a 60-min incubation (human liver microsomes): 113% | Brain and plasma concentrations (C3-day) ([7]; 40, 80, 130 and 210 mg/kg/day): ≤ 1 µM

Cc1ccnc(Nc2nc(-c3ccccc3O)cs2)c1 [IND48]
EC50 [1]: > 10 µM | AUClast values, brain and plasma [11]: lowest AUClast values

Cc1ccnc(Nc2nc(-c3ccc(O)cc3)cs2)c1 [IND49]
EC50 [1]: > 10 µM | AUClast values, brain and plasma [11]: lowest AUClast values

Cc1ccnc(Nc2nc(-c3ccncc3)cs2)c1 [IND52]
EC50 [1]: 4.95 µM | Solubility FaSSIF ([10]; fasted-state simulated intestinal fluid): 2 µM (≈ 0.537 µg/mL) | Solubility pH 2.0 ([10]; pH 2 (HCl) buffer, room temperature overnight): 215 μM | Solubility pH 7.4 ([10]; room temperature overnight): 1 μM | Solubility Media (Media solubility): 76 µM (≈ 20.4 µg/mL) | Papp (A−B) (MDCK-MDR1 cells): 36.2 ×10⁻⁶ cm/s | Papp (B−A) (MDCK-MDR1 cells): 48.7 ×10⁻⁶ cm/s | Efflux ratio (MDCK-MDR1 cells): 1.3 | % remaining after a 60-min incubation (mouse liver microsomes): 0% | % remaining after a 60-min incubation (rat liver microsomes): 8% | % remaining after a 60-min incubation (human liver microsomes): 30% | Brain concentration (C3-day) ([7]; 40 mg/kg dose): no measurable brain concentrations

Cc1ccnc(Nc2nc(-c3ccc4c(c3)OCCO4)cs2)c1 [IND57]
EC50 [1]: > 10 µM

Cc1ccnc(Nc2nc(-c3cc(-c4ccc(Cl)cc4)no3)cs2)c1 [IND64]
EC50 [1]: 0.85 µM

COc1ccc(-c2csc(Nc3ccc(C)cn3)n2)c(OC)c1 [IND74]
EC50 [1]: 3.13 µM

Cc1ccc(Nc2nc(-c3ccc(-c4ccccn4)s3)cs2)nc1 [IND76]
EC50 [1]: 1.23 µM

Cc1ccnc(Nc2nc(-c3ccc(OC(F)(F)F)cc3)cs2)c1 [IND78]
EC50 [1]: > 32 µM

COc1ccc(-c2csc(Nc3cnccn3)n2)cc1OC [IND82]
EC50 [1]: 15.6 µM

c1ccc2cc(Nc3nc(-c4ccncc4)cs3)ncc2c1 [IND85]
EC50 [1]: 0.31 µM | Solubility pH 7.4 ([10]; room temperature overnight): <1 μM | Solubility Media (Media solubility): 116 µM (≈ 35.3 µg/mL) | Papp (A−B) (MDCK-MDR1 cells): 3.03 ×10⁻⁶ cm/s | Papp (B−A) (MDCK-MDR1 cells): 4.44 ×10⁻⁶ cm/s | Efflux ratio (MDCK-MDR1 cells): 1.5 | % remaining after a 60-min incubation (mouse liver microsomes): 6% | % remaining after a 60-min incubation (rat liver microsomes): 32% | % remaining after a 60-min incubation (human liver microsomes): 66% | Brain and plasma concentrations (C3-day) ([7]; 40, 80, 130 and 210 mg/kg/day): ≤ 1 µM

COc1ccc(-c2csc(Nc3cc4ccccc4cn3)n2)cc1 [IND86]
EC50 [1]: 0.34 µM

c1ccc2cc(Nc3nc(-c4cc5ccccc5o4)cs3)ncc2c1 [IND91]
EC50 [1]: 0.92 µM | Brain and plasma concentrations (C3-day) ([7]; 40, 80, 130 and 210 mg/kg/day): ≤ 1 µM

CC(=O)CC(c1ccccc1)c1c(O)c2ccccc2oc1=O (stereo not shown) [Warfarin]
Unbound (%) (human plasma; human, plasma, pH 7.4): 0.68±0.0023%
